Active and inactive are the calls of the source. The calls are words filed in the database; no cut-off is given here.
Tests used:
[1] = Toxicity in Balb/c mouse xenografted with human H1299 cells assessed as effect on body weight at 20 to 80 mg/kg, po administered for 21 days and measured daily […]; type: organism-based; conditions: in vivo, 504 h
[2] = molecular target: Interleukin-1 receptor-associated kinase 1 (Homo sapiens) (UniProt P51617); conditions: 1 uM
[3] = system: A549; test: Induction of apoptosis in human A549 cells assessed as early apoptotic cells at 1 uM after 48 hrs by AnnexinV-FITC/PI staining-based flow cytometric analysis (reference value: 2.91%); type: functional
[4] = system: Proto-oncogene tyrosine-protein kinase Src (Homo sapiens), P12931 [T341M]; test: Inhibition of recombinant full-length human Src T341M mutant at 1 uM using GGEEEEYFELVKKKK as substrate measured after 40 mins in presence of [gamma33P]ATP by scintillation counting method relative to control
[5] = system: NCI-H1299; test: Induction of apoptosis in human H1299 cells assessed as necrotic cells at 1 uM after 48 hrs by AnnexinV-FITC/PI staining-based flow cytometric analysis (reference value: 0.9%); type: functional
[6] = molecular target: Serine/threonine-protein kinase pim-3 (Homo sapiens) (UniProt Q86V86); test: Inhibition of recombinant human Pim-3 (2 to end residues) at 1 uM using RSRHSSYPAGT as substrate measured after 40 mins in presence of [gamma33P]ATP by scintillation counting method relative to control
[7] = system: A549; test: Induction of apoptosis in human A549 cells assessed as decrease in Bcl-2 protein expression at 0.25 to 1 uM after 24 hrs by Western blot analysis; type: functional, cell-based
Summary of the method: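 A549 or H1299 cells exposed to the indicated concentrations for 24 h. Protein extracts then immunoblotted for apoptosis-pathway proteins (Bcl2, Bim, cleaved caspase 3).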

[8] = system: NCI-H1299; test: Induction of apoptosis in human H1299 cells assessed as early apoptotic cells at 0.5 uM after 48 hrs by AnnexinV-FITC/PI staining-based flow cytometric analysis (reference value: 0.248%); type: functional
[9] = molecular target: PI3-kinase p110-alpha/p85-alpha (Homo sapiens) (UniProt P27986+P42336); test: Inhibition of recombinant full-length human PI3K p110alpha/p85alpha at 1 uM using phosphatidylinositol-4, 5-bisphosphate as substrate measured after 40 mins by fluorescence assay relative to control; type: protein-complex assay
[10] = molecular target: Tyrosine-protein kinase Fer (Homo sapiens) (UniProt P16591); test: Inhibition of recombinant human FER (541 to end residues) at 1 uM using KKKSPGEYVNIEFG as substrate measured after 40 mins in presence of [gamma33P]ATP by scintillation counting method relative to control
[11] = system: Hepatocyte growth factor receptor (Homo sapiens), P08581 [Y1230H]; test: Inhibition of recombinant human MET A1209G/V1290L/Y1248H mutant (974 to end residues) at 1 uM using KKKGQEEEYVFIE as substrate measured after 40 mins in presence of [gamma33P]ATP by scintillation counting method relative to control
[12] = molecular target: Serine/threonine-protein kinase Nek9 (Homo sapiens) (UniProt Q8TD19); test: Inhibition of recombinant human NEK9 (1 to 324 residues) at 1 uM using myelin basic protein as substrate measured after 40 mins in presence of [gamma33P]ATP by scintillation counting method relative to control
[13] = molecular target: Platelet-derived growth factor receptor alpha (Homo sapiens) (UniProt P16234); test: Inhibition of recombinant human PDGFRalpha (550 to end residues) at 1 uM using poly[Glu:Tyr] (4:1) as substrate measured after 40 mins in presence of [gamma33P]ATP by scintillation counting method relative to control
[14] = molecular target: Fibroblast growth factor receptor 3 (Homo sapiens) (UniProt P22607); test: Inhibition of recombinant human FGFR3 (447 to 761 residues) at 1 uM using poly(Glu, Tyr) 4:1 as substrate measured after 40 mins in presence of [gamma33P]ATP by scintillation counting method relative to control
[15] = species: Mus musculus; test: Inhibition of recombinant full-length mouse LYN N425D mutant at 1 uM using poly(Glu, Tyr) 4:1 as substrate measured after 40 mins in presence of [gamma33P]ATP by scintillation counting method relative to control
[16] = system: NCI-H1299; test: Induction of cell cycle arrest in human H1299 cells assessed as accumulation at G2/M phase after 24 hrs by propidium iodide/RNase staining based flow cytometric analysis; type: functional
Summary of the method: (§1)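 A549 and H1299 plated at 5×10^5 cells/mL in 6-well plates, treated after adherence for 24 h. Washed with PBS, fixed overnight in ice-cold 75% ethanol, stained with propidium iodide plus RNase A for 30 min at 37 °C, analysed by flow cytometry for phase distribution. Means ± SD, three independent experiments.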

[17] = system: A549; test: Induction of apoptosis in human A549 cells assessed as necrotic cells at 1 uM after 48 hrs by AnnexinV-FITC/PI staining-based flow cytometric analysis (reference value: 0.664%); type: functional
[18] = system: Hepatocyte growth factor receptor (Homo sapiens), P08581 [M1250T]; test: Inhibition of recombinant human MET A1209G/V1290L/M1268T mutant (974 to end residues) at 1 uM using KKKGQEEEYVFIE as substrate measured after 40 mins in presence of [gamma33P]ATP by scintillation counting method relative to control
[19] = molecular target: Dual specificity tyrosine-phosphorylation-regulated kinase 1A (Homo sapiens) (UniProt Q13627); test: Inhibition of recombinant full-length human DYRK1A at 1 uM using RRRFRPASPLRGPPK as substrate measured after 40 mins in presence of [gamma33P]ATP by scintillation counting method relative to control
[20] = molecular target: Cyclin-dependent kinase 9 (Homo sapiens) (UniProt P50750); conditions: A549, 0.25 uM
[21] = system: A549; test: Induction of cell cycle arrest in human A549 cells assessed as accumulation at G2/M phase after 24 hrs by propidium iodide/RNase staining based flow cytometric analysis; type: functional; summary of the method: as §1
[22] = molecular target: Dual specificity mitogen-activated protein kinase kinase 6 (Homo sapiens) (UniProt P52564); test: Inhibition of recombinant human MKK6 (4 to end residues) at 1 uM using unactive SAPK2a as substrate measured after 40 mins in presence of [gamma33P]ATP by scintillation counting method relative to control
[23] = molecular target: Homeodomain-interacting protein kinase 3 (Homo sapiens) (UniProt Q9H422); test: Inhibition of recombinant human HIPK3 (161 to 562 residues) at 1 uM using myelin basic protein as substrate measured after 40 mins in presence of [gamma33P]ATP by scintillation counting method relative to control
[24] = molecular target: Dual specificity tyrosine-phosphorylation-regulated kinase 1B (Homo sapiens) (UniProt Q9Y463); test: Inhibition of recombinant full-length human DYRK1B at 1 uM using RRRFRPASPLRGPPK as substrate measured after 40 mins in presence of [gamma33P]ATP by scintillation counting method relative to control
Dual specificity tyrosine-phosphorylation-regulated kinase 1B (Homo sapiens), sequence (Q9Y463 whole entry, looked up): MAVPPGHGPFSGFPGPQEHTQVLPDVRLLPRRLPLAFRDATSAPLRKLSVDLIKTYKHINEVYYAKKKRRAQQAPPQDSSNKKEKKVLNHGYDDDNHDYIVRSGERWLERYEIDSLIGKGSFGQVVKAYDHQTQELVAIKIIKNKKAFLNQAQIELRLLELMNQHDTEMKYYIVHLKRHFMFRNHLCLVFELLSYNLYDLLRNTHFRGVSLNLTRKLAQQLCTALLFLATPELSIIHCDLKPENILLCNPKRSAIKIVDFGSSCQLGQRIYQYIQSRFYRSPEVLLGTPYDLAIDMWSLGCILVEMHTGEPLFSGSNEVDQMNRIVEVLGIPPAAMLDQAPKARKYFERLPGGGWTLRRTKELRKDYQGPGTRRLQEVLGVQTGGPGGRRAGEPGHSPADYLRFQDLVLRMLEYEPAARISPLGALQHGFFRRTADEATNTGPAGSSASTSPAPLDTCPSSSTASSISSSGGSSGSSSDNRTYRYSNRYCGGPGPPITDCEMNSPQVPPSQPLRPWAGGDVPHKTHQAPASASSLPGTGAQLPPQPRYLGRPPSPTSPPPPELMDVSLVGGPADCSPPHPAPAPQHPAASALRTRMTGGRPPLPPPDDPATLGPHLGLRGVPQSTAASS

Interleukin-1 receptor-associated kinase 1 (Homo sapiens), sequence (P51617 whole entry, looked up): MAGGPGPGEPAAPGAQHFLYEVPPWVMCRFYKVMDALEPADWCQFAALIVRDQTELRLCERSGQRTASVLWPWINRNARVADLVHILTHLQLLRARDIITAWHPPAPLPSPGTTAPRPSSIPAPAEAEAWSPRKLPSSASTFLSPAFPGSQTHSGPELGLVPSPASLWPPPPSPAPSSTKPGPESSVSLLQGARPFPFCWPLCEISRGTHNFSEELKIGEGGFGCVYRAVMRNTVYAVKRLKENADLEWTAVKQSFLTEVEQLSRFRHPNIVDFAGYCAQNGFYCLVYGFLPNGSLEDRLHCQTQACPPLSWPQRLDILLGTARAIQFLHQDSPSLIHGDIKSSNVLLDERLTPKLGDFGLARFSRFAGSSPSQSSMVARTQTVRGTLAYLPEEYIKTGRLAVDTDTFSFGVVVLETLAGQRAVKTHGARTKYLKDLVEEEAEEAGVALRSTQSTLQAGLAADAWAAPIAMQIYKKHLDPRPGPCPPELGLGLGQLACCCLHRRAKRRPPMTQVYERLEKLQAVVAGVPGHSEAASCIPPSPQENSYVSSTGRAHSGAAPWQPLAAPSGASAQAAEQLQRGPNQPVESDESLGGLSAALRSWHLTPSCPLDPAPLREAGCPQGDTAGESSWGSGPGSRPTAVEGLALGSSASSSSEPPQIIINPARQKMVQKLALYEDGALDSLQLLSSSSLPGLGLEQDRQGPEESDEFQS
Homeodomain-interacting protein kinase 3 (Homo sapiens), sequence (Q9H422 whole entry, looked up, the tested form may be a part): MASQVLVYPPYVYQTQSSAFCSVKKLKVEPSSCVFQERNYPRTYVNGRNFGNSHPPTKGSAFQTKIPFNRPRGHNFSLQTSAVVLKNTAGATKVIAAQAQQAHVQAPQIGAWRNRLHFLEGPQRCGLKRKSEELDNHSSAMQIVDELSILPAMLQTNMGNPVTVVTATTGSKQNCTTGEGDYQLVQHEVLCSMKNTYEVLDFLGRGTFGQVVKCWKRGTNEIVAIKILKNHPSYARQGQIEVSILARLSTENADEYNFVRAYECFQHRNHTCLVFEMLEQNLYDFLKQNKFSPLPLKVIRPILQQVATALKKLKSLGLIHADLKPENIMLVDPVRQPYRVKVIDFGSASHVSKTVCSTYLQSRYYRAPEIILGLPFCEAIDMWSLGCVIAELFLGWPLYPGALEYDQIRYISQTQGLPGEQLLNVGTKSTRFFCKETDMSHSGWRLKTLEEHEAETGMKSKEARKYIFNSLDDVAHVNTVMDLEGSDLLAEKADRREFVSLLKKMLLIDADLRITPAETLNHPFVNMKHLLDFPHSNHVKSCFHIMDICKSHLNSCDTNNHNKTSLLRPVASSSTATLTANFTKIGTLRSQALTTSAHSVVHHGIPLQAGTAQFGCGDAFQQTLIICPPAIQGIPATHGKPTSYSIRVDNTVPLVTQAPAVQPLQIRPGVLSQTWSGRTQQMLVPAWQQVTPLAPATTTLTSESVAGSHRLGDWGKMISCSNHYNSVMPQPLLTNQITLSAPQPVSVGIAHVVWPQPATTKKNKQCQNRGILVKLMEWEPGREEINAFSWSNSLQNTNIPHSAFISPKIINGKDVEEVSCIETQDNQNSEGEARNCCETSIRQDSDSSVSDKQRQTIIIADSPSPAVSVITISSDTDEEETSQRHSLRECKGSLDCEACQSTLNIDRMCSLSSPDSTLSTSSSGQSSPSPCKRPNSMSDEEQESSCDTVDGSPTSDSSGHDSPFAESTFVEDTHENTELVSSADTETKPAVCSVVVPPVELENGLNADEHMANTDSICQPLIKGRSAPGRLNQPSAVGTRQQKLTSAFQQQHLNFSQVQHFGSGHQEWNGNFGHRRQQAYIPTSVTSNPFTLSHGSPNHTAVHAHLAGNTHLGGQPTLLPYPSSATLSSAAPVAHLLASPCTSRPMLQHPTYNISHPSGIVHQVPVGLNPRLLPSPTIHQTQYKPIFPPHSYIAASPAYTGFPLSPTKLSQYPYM
Fibroblast growth factor receptor 3 (Homo sapiens), sequence (P22607 23-806 limits assumed): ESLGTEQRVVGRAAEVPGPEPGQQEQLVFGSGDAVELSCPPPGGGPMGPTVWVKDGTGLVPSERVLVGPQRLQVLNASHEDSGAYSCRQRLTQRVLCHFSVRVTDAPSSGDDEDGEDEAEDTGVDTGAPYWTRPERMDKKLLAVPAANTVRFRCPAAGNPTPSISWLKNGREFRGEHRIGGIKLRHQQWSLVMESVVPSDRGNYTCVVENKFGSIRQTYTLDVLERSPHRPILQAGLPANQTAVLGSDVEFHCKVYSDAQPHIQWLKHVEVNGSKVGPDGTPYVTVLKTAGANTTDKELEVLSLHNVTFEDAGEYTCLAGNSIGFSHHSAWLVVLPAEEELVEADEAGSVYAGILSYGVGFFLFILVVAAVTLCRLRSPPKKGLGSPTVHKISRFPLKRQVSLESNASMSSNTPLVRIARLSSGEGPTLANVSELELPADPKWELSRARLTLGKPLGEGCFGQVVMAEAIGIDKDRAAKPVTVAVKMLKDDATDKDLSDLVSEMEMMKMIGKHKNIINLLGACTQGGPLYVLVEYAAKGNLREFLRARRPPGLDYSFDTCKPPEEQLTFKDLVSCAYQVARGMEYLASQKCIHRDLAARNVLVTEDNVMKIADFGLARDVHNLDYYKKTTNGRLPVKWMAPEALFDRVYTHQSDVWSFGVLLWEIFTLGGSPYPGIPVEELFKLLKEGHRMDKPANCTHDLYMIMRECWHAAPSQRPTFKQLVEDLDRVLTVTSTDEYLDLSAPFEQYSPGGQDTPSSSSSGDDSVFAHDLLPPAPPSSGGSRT
Hepatocyte growth factor receptor (Homo sapiens), P08581 [M1250T], sequence (P08581 whole entry M1250T): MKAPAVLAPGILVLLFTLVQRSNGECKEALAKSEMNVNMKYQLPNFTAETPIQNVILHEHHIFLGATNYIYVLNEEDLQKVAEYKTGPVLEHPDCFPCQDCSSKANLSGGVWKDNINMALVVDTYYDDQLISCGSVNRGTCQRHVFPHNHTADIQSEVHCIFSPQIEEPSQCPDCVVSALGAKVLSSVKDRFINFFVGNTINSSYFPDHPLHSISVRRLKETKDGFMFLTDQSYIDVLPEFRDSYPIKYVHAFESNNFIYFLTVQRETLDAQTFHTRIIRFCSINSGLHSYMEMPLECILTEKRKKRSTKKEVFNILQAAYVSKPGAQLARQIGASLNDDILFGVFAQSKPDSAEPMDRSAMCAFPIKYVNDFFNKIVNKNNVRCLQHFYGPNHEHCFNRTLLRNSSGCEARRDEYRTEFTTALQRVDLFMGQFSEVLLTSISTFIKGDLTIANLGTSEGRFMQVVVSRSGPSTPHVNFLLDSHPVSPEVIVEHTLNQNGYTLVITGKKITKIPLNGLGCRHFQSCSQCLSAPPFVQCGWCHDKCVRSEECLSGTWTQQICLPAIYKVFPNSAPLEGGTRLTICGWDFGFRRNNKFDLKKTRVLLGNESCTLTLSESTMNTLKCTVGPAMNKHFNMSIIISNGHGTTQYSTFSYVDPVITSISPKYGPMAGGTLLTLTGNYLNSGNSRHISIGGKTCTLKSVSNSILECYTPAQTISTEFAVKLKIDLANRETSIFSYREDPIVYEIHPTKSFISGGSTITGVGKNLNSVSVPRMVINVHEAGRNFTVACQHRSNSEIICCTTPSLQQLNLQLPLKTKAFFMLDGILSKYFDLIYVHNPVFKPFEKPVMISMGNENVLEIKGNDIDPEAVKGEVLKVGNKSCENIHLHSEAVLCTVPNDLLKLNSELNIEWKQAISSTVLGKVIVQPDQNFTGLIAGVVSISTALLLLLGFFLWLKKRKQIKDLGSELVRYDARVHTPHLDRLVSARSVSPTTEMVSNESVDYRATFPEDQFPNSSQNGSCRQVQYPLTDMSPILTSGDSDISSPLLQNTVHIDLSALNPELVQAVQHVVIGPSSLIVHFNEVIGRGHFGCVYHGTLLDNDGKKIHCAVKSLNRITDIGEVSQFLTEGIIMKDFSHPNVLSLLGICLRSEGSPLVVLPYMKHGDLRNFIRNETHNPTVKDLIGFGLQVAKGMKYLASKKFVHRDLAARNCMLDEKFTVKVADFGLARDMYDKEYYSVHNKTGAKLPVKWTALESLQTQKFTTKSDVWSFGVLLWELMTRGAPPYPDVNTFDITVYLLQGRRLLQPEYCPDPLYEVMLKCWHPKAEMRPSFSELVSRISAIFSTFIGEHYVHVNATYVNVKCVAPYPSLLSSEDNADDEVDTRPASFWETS

## CN(C)C(=O)c1cc2cnc(Nc3ccc(NC(=O)CCCCCCCN=C=S)cc3)nc2n1C1CCCC1
[1]
  Activity: Non-Toxic
[2]
  inhibition: 98%
[3]
  Activity: 1.06%
[4]
  inhibition: 20%
[5]
  Activity: 3.64%
[6]
  inhibition: -8%
[7]
  Activity: Active
[8]
  Activity: 0.758%
[9]
  inhibition: 8%
[10]
  inhibition: 7%
[11]
  inhibition: 62%
[12]
  inhibition: 41%
[13]
  inhibition: 7%
[14]
  inhibition: 28%
[15]
  inhibition: 36%
[16]
  Activity: Dose-dependent effect
[17]
  Activity: 7.76%
[18]
  inhibition: 60%
[19]
  inhibition: 2%
[20]
  inhibition: Active
[21]
  Activity: Dose-dependent effect
[22]
  inhibition: 30%
[23]
  inhibition: 26%
[24]
  inhibition: 0%
